# Columns and labels:
# HEK-293T = experiment: Multiplex assay against HEK293T; type: toxicity, cell-based; settings: human;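 for Population Tubulin-Different-Phenotype (%): share of the cells with healthy nuclei that show this phenotype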
# Method in brief: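 Phenotypes for tubulin, mitochondrial mass and membrane permeability are expressed as per cents of healthy-nucleus cells. Cells were stained live at seeding with Hoechst33342, BioTracker Green Microtubule Cytoskeleton Dye, MitoTracker Red and Annexin V Alexa Fluor 680, then imaged after compound addition on a CQ1 microscope at 37°C and 5% CO2. Machine-learning gating in CellPathfinder separated Hoechst high-intensity objects from normal cells, divided normal cells by nuclear state (healthy, pyknosed, fragmented) and divided pyknosed cells into mitotic or apoptotic.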
# Fibroblast = experiment: Incucyte cell viability with human fibroblast; type: toxicity, cell-based; settings: 10 µM, compound concentration 10 uM; note: filed as whole numbers so only -1 and 0 and 1 occur
# [1] = 12 h, 1 µM, compound concentration 1 uM, replicate 1
# [2] = 12 h, 1 µM, compound concentration 1 uM, replicate 2
# [3] = 12 h, 10 µM, compound concentration 10 uM, replicate 1
# [4] = 12 h, 10 µM, compound concentration 10 uM, replicate 2
# [5] = 24 h, 1 µM, compound concentration 1 uM, replicate 1
# [6] = 24 h, 1 µM, compound concentration 1 uM, replicate 2
# [7] = 24 h, 10 µM, compound concentration 10 uM, replicate 1
# [8] = 24 h, 10 µM, compound concentration 10 uM, replicate 2
# [9] = 48 h, 1 µM, compound concentration 1 uM, replicate 1
# [10] = 48 h, 1 µM, compound concentration 1 uM, replicate 2
# [11] = 48 h, 10 µM, compound concentration 10 uM, replicate 1
# [12] = 48 h, 10 µM, compound concentration 10 uM, replicate 2
smiles,measurement,setting,value
CC(C)c1cc(Nc2nc(N3CCC[C@H](N)C3)ncc2C(N)=O)cc(C(C)C)n1,Population Apoptotic (%),HEK-293T; [1],61%
same,Population Fragmented Nuclei (%),HEK-293T; [1],9%
same,Population Healthy Nuclei (%),HEK-293T; [1],30%
same,Population Hoechst High Intensity Objects (%),HEK-293T; [1],11%
same,Population Membrane Permeable-Phenotype (%),HEK-293T; [1],9%
same,Population Mitochondria Different-Phenotype (%),HEK-293T; [1],95%
same,Population Mitotic Cells (%),HEK-293T; [1],38%
same,Population Normal (%),HEK-293T; [1],88%
same,Population Pyknosed Nuclei (%),HEK-293T; [1],60%
same,Population Tubulin-Different-Phenotype (%),HEK-293T; [1],100%
same,Total Cell Count,HEK-293T; [1],225
same,Population Apoptotic (%),HEK-293T; [2],52%
same,Population Fragmented Nuclei (%),HEK-293T; [2],5%
same,Population Healthy Nuclei (%),HEK-293T; [2],26%
same,Population Hoechst High Intensity Objects (%),HEK-293T; [2],7%
same,Population Membrane Permeable-Phenotype (%),HEK-293T; [2],8%
same,Population Mitochondria Different-Phenotype (%),HEK-293T; [2],91%
same,Population Mitotic Cells (%),HEK-293T; [2],47%
same,Population Normal (%),HEK-293T; [2],92%
same,Population Pyknosed Nuclei (%),HEK-293T; [2],68%
same,Population Tubulin-Different-Phenotype (%),HEK-293T; [2],97%
same,Total Cell Count,HEK-293T; [2],140
same,Population Apoptotic (%),HEK-293T; [3],88%
same,Population Healthy Nuclei (%),HEK-293T; [3],6%
same,Population Hoechst High Intensity Objects (%),HEK-293T; [3],18%
same,Population Membrane Permeable-Phenotype (%),HEK-293T; [3],0%
same,Population Mitochondria Different-Phenotype (%),HEK-293T; [3],93%
same,Population Mitotic Cells (%),HEK-293T; [3],11%
same,Population Normal (%),HEK-293T; [3],81%
same,Population Pyknosed Nuclei (%),HEK-293T; [3],86%
same,Population Tubulin-Different-Phenotype (%),HEK-293T; [3],43%
same,Total Cell Count,HEK-293T; [3],313
same,Population Apoptotic (%),HEK-293T; [4],64%
same,Population Fragmented Nuclei (%),HEK-293T; [4],7%
same,Population Healthy Nuclei (%),HEK-293T; [4],5%
same,Population Hoechst High Intensity Objects (%),HEK-293T; [4],5%
same,Population Membrane Permeable-Phenotype (%),HEK-293T; [4],10%
same,Population Mitochondria Different-Phenotype (%),HEK-293T; [4],90%
same,Population Mitotic Cells (%),HEK-293T; [4],35%
same,Population Normal (%),HEK-293T; [4],94%
same,Population Pyknosed Nuclei (%),HEK-293T; [4],87%
same,Population Tubulin-Different-Phenotype (%),HEK-293T; [4],40%
same,Total Cell Count,HEK-293T; [4],206
same,Population Apoptotic (%),HEK-293T; [5],65%
same,Population Fragmented Nuclei (%),HEK-293T; [5],8%
same,Population Healthy Nuclei (%),HEK-293T; [5],28%
same,Population Hoechst High Intensity Objects (%),HEK-293T; [5],14%
same,Population Membrane Permeable-Phenotype (%),HEK-293T; [5],5%
same,Population Mitochondria Different-Phenotype (%),HEK-293T; [5],94%
same,Population Mitotic Cells (%),HEK-293T; [5],34%
same,Population Normal (%),HEK-293T; [5],85%
same,Population Pyknosed Nuclei (%),HEK-293T; [5],63%
same,Population Tubulin-Different-Phenotype (%),HEK-293T; [5],91%
same,Total Cell Count,HEK-293T; [5],234
same,Population Apoptotic (%),HEK-293T; [6],62%
same,Population Fragmented Nuclei (%),HEK-293T; [6],9%
same,Population Healthy Nuclei (%),HEK-293T; [6],40%
same,Population Hoechst High Intensity Objects (%),HEK-293T; [6],5%
same,Population Membrane Permeable-Phenotype (%),HEK-293T; [6],9%
same,Population Mitochondria Different-Phenotype (%),HEK-293T; [6],89%
same,Population Mitotic Cells (%),HEK-293T; [6],37%
same,Population Normal (%),HEK-293T; [6],94%
same,Population Pyknosed Nuclei (%),HEK-293T; [6],49%
same,Population Tubulin-Different-Phenotype (%),HEK-293T; [6],96%
same,Total Cell Count,HEK-293T; [6],170
same,Population Apoptotic (%),HEK-293T; [7],90%
same,Population Fragmented Nuclei (%),HEK-293T; [7],14%
same,Population Healthy Nuclei (%),HEK-293T; [7],2%
same,Population Hoechst High Intensity Objects (%),HEK-293T; [7],22%
same,Population Membrane Permeable-Phenotype (%),HEK-293T; [7],0%
same,Population Mitochondria Different-Phenotype (%),HEK-293T; [7],100%
same,Population Mitotic Cells (%),HEK-293T; [7],9%
same,Population Normal (%),HEK-293T; [7],77%
same,Population Pyknosed Nuclei (%),HEK-293T; [7],82%
same,Population Tubulin-Different-Phenotype (%),HEK-293T; [7],28%
same,Total Cell Count,HEK-293T; [7],321
same,Population Apoptotic (%),HEK-293T; [8],89%
same,Population Fragmented Nuclei (%),HEK-293T; [8],11%
same,Population Healthy Nuclei (%),HEK-293T; [8],15%
same,Population Hoechst High Intensity Objects (%),HEK-293T; [8],8%
same,Population Membrane Permeable-Phenotype (%),HEK-293T; [8],10%
same,Population Mitochondria Different-Phenotype (%),HEK-293T; [8],40%
same,Population Mitotic Cells (%),HEK-293T; [8],10%
same,Population Normal (%),HEK-293T; [8],91%
same,Population Pyknosed Nuclei (%),HEK-293T; [8],72%
same,Population Tubulin-Different-Phenotype (%),HEK-293T; [8],70%
same,Total Cell Count,HEK-293T; [8],206
same,Population Apoptotic (%),HEK-293T; [9],72%
same,Population Fragmented Nuclei (%),HEK-293T; [9],13%
same,Population Healthy Nuclei (%),HEK-293T; [9],39%
same,Population Hoechst High Intensity Objects (%),HEK-293T; [9],15%
same,Population Membrane Permeable-Phenotype (%),HEK-293T; [9],2%
same,Population Mitochondria Different-Phenotype (%),HEK-293T; [9],85%
same,Population Mitotic Cells (%),HEK-293T; [9],27%
same,Population Normal (%),HEK-293T; [9],84%
same,Population Pyknosed Nuclei (%),HEK-293T; [9],46%
same,Population Tubulin-Different-Phenotype (%),HEK-293T; [9],95%
same,Total Cell Count,HEK-293T; [9],246
same,Population Apoptotic (%),HEK-293T; [10],66%
same,Population Fragmented Nuclei (%),HEK-293T; [10],7%
same,Population Healthy Nuclei (%),HEK-293T; [10],55%
same,Population Hoechst High Intensity Objects (%),HEK-293T; [10],7%
same,Population Membrane Permeable-Phenotype (%),HEK-293T; [10],3%
same,Population Mitochondria Different-Phenotype (%),HEK-293T; [10],81%
same,Population Mitotic Cells (%),HEK-293T; [10],33%
same,Population Normal (%),HEK-293T; [10],92%
same,Population Pyknosed Nuclei (%),HEK-293T; [10],36%
same,Population Tubulin-Different-Phenotype (%),HEK-293T; [10],96%
same,Total Cell Count,HEK-293T; [10],213
same,Population Apoptotic (%),HEK-293T; [11],71%
same,Population Fragmented Nuclei (%),HEK-293T; [11],22%
same,Population Healthy Nuclei (%),HEK-293T; [11],2%
same,Population Hoechst High Intensity Objects (%),HEK-293T; [11],17%
same,Population Membrane Permeable-Phenotype (%),HEK-293T; [11],0%
same,Population Mitochondria Different-Phenotype (%),HEK-293T; [11],100%
same,Population Mitotic Cells (%),HEK-293T; [11],28%
same,Population Normal (%),HEK-293T; [11],82%
same,Population Pyknosed Nuclei (%),HEK-293T; [11],74%
same,Population Tubulin-Different-Phenotype (%),HEK-293T; [11],57%
same,Total Cell Count,HEK-293T; [11],341
same,Population Apoptotic (%),HEK-293T; [12],92%
same,Population Fragmented Nuclei (%),HEK-293T; [12],23%
same,Population Healthy Nuclei (%),HEK-293T; [12],26%
same,Population Hoechst High Intensity Objects (%),HEK-293T; [12],7%
same,Population Membrane Permeable-Phenotype (%),HEK-293T; [12],13%
same,Population Mitochondria Different-Phenotype (%),HEK-293T; [12],64%
same,Population Mitotic Cells (%),HEK-293T; [12],7%
same,Population Normal (%),HEK-293T; [12],92%
same,Population Pyknosed Nuclei (%),HEK-293T; [12],50%
same,Population Tubulin-Different-Phenotype (%),HEK-293T; [12],91%
same,Total Cell Count,HEK-293T; [12],182
same,Population Apoptotic (%),HEK-293T; replicate 1,30%
same,Population Fragmented Nuclei (%),HEK-293T; replicate 1,5%
same,Population Healthy Nuclei (%),HEK-293T; replicate 1,23%
same,Population Hoechst High Intensity Objects (%),HEK-293T; replicate 1,12%
same,Population Membrane Permeable-Phenotype (%),HEK-293T; replicate 1,0%
same,Population Mitochondria Different-Phenotype (%),HEK-293T; replicate 1,74%
same,Population Mitotic Cells (%),HEK-293T; replicate 1,69%
same,Population Normal (%),HEK-293T; replicate 1,87%
same,Population Pyknosed Nuclei (%),HEK-293T; replicate 1,71%
same,Population Tubulin-Different-Phenotype (%),HEK-293T; replicate 1,3%
same,Growth Rate,"Fibroblast; 0 h, replicate number 1, timepoint 0 hours",0
same,Growth Rate,"Fibroblast; 6 h, replicate number 1, timepoint 6 hours",1
same,Growth Rate,"Fibroblast; 6 h, replicate number 2, timepoint 6 hours",0
same,Growth Rate,"Fibroblast; 12 h, replicate number 1, timepoint 12 hours",1
same,Growth Rate,"Fibroblast; 12 h, replicate number 2, timepoint 12 hours",0
same,Growth Rate,"Fibroblast; 18 h, replicate number 1, timepoint 18 hours",0
same,Growth Rate,"Fibroblast; 24 h, replicate number 1, timepoint 24 hours",0
